Assay results from ChEMBL document CHEMBL1944511, “Bakuchiol derivatives as novel and potent cytotoxic agents: a report” (Eur J Med Chem, 2012).
The source made the active and inactive calls. No cut-off for these calls is given here.

Key:
HL-60 [1] = assay: Induction of apoptosis in human HL60 cells assessed as increase in […] sub-G0 fraction at 10 uM by propidium iodide staining-based flow cytometric analysis (reference value: 6%); format: functional
PC-3 [2] = assay: Growth inhibition of human PC3 cells at 50 uM after 48 hrs by sulpharhodamine B assay; format: functional; conditions: PC-3, 48 h, read-out: GI
In short: (§1)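 Cells grown in RPMI-1640/MEM with 10% FCS, penicillin/streptomycin, 37 °C, 5% CO2. Seeded in 96-well plates, allowed to adhere overnight, then exposed 48 h to analogs in DMSO (vehicle <0.2% in controls). TCA-fixed, stained with 0.4% SRB in 1% acetic acid, dye solubilized in 10 mM Tris base, OD 570 nm (ref 620 nm). Mean ± SD of three experiments run in triplicate.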

HL-60 [3] = assay: Induction of apoptosis in human HL60 cells assessed as increase in […] sub-G0 fraction at 1 uM by propidium iodide staining-based flow cytometric analysis (reference value: 6%); format: functional
A549 [4] = assay: Cytotoxicity against human A549 cells after 48 hrs by sulpharhodamine B assay; format: functional, cell-based; conditions: A549, 48 h
In short: (§2)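 Cells were grown in RPMI-1640/MEM with 10% FCS and penicillin/streptomycin at 37 °C under 5% CO2, then seeded and left to adhere overnight. Analogs in DMSO (vehicle <0.2%) were added at several concentrations for 48 h. Cells were fixed with cold 50% TCA, stained with 0.4% SRB in 1% acetic acid, solubilised in 10 mM Tris, and read at OD 570/620 nm. IC50 came from non-linear regression.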

THP-1 [5] = assay: Cytotoxicity against human THP1 cells after 48 hrs by sulpharhodamine B assay; format: functional, cell-based; conditions: THP-1, 48 h; in short: as §2
HL-60 [6] = assay: Induction of apoptosis in human HL60 cells assessed as increase in […] sub-G0 fraction at 20 uM by propidium iodide staining-based flow cytometric analysis (reference value: 6%); format: functional
IMR-32 [7] = assay: Growth inhibition of human IMR32 cells at 5 uM after 48 hrs by sulpharhodamine B assay; format: functional; conditions: IMR-32, 48 h, read-out: GI
In short: (§3)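 This is the SRB protein-stain assay on adherent cells in RPMI-1640/MEM with 10% FCS. Each compound in DMSO (vehicle <0.2%) was applied at a single fixed concentration for 48 h. Cells were fixed with TCA and stained with SRB, and the dye was solubilised in Tris and read at 570/620 nm. Percent growth inhibition is relative to vehicle-treated controls, reported as mean ± SD of three experiments run in triplicate.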

A549 [8] = assay: Growth inhibition of human A549 cells at 5 uM after 48 hrs by sulpharhodamine B assay; format: functional; conditions: A549, 48 h, read-out: GI; in short: as §3
HL-60 [9] = assay: Induction of apoptosis in human HL60 cells assessed as loss of mitochondrial membrane potential after 24 hrs by rodamine-123 staining-based flow cytometric analysis; format: functional, cell-based
THP-1 [10] = assay: Growth inhibition of human THP1 cells at 50 uM after 48 hrs by sulpharhodamine B assay; format: functional; conditions: THP-1, 48 h, read-out: GI; in short: as §1
HCT-15 = assay: Growth inhibition of human HCT15 cells at 10 uM after 48 hrs by sulpharhodamine B assay; format: functional; conditions: HCT-15, 48 h, read-out: GI; in short: as §3
A549 [11] = assay: Growth inhibition of human A549 cells at 30 uM after 48 hrs by sulpharhodamine B assay; format: functional; conditions: A549, 48 h, read-out: GI; in short: as §3
PC-3 [12] = assay: Growth inhibition of human PC3 cells at 30 uM after 48 hrs by sulpharhodamine B assay; format: functional; conditions: PC-3, 48 h, read-out: GI; in short: as §1
HL-60 [13] = assay: Induction of apoptosis in human HL60 cells assessed as loss of mitochondrial membrane potential at 20 uM after 24 hrs by rodamine-123 staining-based flow cytometric analysis (reference value: 6%); format: functional
HL-60 [14] = assay: Induction of apoptosis in human HL60 cells assessed as DNA fragmentation after 24 hrs by agarose gel electrophoresis; format: functional, cell-based
In short: (§4)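 HL-60 cells (2×10^6/well/2 mL) treated 24 h in 6-well plates. DNA extracted with phenol:chloroform:isoamyl alcohol, ethanol-precipitated, run on 1% agarose at 80 V for 1.5 h in TAE.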

THP-1 [15] = assay: Growth inhibition of human THP1 cells at 20 uM after 48 hrs by sulpharhodamine B assay; format: functional; conditions: THP-1, 48 h, read-out: GI; in short: as §1
DU-145 [16] = assay: Growth inhibition of human DU145 cells at 5 uM after 48 hrs by sulpharhodamine B assay; format: functional; conditions: DU-145, 48 h, read-out: GI; in short: as §3
HEp-2 [17] = assay: Cytotoxicity against human Hep2 cells after 48 hrs by sulpharhodamine B assay; format: functional, cell-based; conditions: HEp-2, 48 h; in short: as §2
THP-1 [18] = assay: Growth inhibition of human THP1 cells at 10 uM after 48 hrs by sulpharhodamine B assay; format: functional; conditions: THP-1, 48 h, read-out: GI; in short: as §1
HeLa = assay: Growth inhibition of human HeLa cells at 30 uM after 48 hrs by sulpharhodamine B assay; format: functional; conditions: read-out: GI; in short: as §3
HEp-2 [19] = assay: Growth inhibition of human Hep2 cells at 50 uM after 48 hrs by sulpharhodamine B assay; format: functional; conditions: HEp-2, 48 h, read-out: GI; in short: as §3
OVCAR-5 = assay: Growth inhibition of human OVCAR5 cells at 50 uM after 48 hrs by sulpharhodamine B assay; format: functional; conditions: OVCAR-5, 48 h, read-out: GI; in short: as §3
MCF7 [20] = assay: Growth inhibition of human MCF7 cells at 50 uM after 48 hrs by sulpharhodamine B assay; format: functional; conditions: MCF7, 48 h, read-out: GI; in short: as §3
MCF7 [21] = assay: Cytotoxicity against human MCF7 cells after 48 hrs by sulpharhodamine B assay; format: functional, cell-based; conditions: MCF7, 48 h; in short: as §2
THP-1 [22] = assay: Growth inhibition of human THP1 cells at 5 uM after 48 hrs by sulpharhodamine B assay; format: functional; conditions: THP-1, 48 h, read-out: GI; in short: as §1
IMR-32 [23] = assay: Growth inhibition of human IMR32 cells at 30 uM after 48 hrs by sulpharhodamine B assay; format: functional; conditions: IMR-32, 48 h, read-out: GI; in short: as §3
DU-145 [24] = assay: Growth inhibition of human DU145 cells at 10 uM after 48 hrs by sulpharhodamine B assay; format: functional; conditions: DU-145, 48 h, read-out: GI; in short: as §3
HL-60 [25] = assay: Cytotoxicity against human HL60 cells after 24 hrs by MTT assay; format: functional, cell-based; conditions: for IC50: HL-60, 24 h
In short: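 Exponentially growing HL-60 cells (1.5×10^4 per well) in 96-well plates were exposed to a range of compound concentrations in DMSO, with vehicle-only controls. MTT (2.5 mg/mL stock) was added for 3–4 h at 37 °C, and formazan was dissolved in DMSO and read at OD 570/620 nm. […] Data are mean ± SD of n = 6 wells from two experiments.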

HL-60 [26] = assay: Induction of apoptosis in human HL60 cells assessed as DNA fragmentation at 20 uM after 24 hrs by agarose gel electrophoresis; format: functional, cell-based; in short: as §4
HL-60 [27] = assay: Induction of apoptosis in human HL60 cells assessed as DNA fragmentation at 40 uM after 24 hrs by agarose gel electrophoresis; format: functional, cell-based; in short: as §4

SMILES	Activity (HL-60 [1]) [%]	inhibition of growth at 50 µM (PC-3 [2]) [%]	Activity (HL-60 [3]) [%]	IC50 (A549 [4]) [µM]	IC50 (THP-1 [5]) [µM]	Activity (HL-60 [6]) [%]	inhibition of growth at 5 µM (IMR-32 [7]) [%]	inhibition of growth at 5 µM (A549 [8]) [%]	Activity (HL-60 [9])	inhibition of growth at 50 µM (THP-1 [10]) [%]	inhibition of growth at 10 µM (HCT-15) [%]	inhibition of growth at 30 µM (A549 [11]) [%]	inhibition of growth at 30 µM (PC-3 [12]) [%]	Activity (HL-60 [13]) [%]	inhibition of growth at 20 µM (THP-1 [15]) [%]	inhibition of growth at 5 µM (DU-145 [16]) [%]	IC50 (HEp-2 [17]) [µM]	inhibition of growth at 10 µM (THP-1 [18]) [%]	inhibition of growth at 30 µM (HeLa) [%]	inhibition of growth at 50 µM (HEp-2 [19]) [%]	other results
COc1ccc(/C=C/[C@](C)(/C=C/c2ccc(O)cc2)CCC=C(C)C)cc1	41	93	5	12	4.2	54	13	24	Dose-dependent effect	86	50	55	50	51.4	78	20	14	62	56	62	Activity (HL-60 [14]): Dose-dependent effect; inhibition of growth at 50 µM (OVCAR-5): 67%; inhibition of growth at 50 µM (MCF7 [20]): 77%; IC50 (MCF7 [21]): 23 µM; inhibition of growth at 5 µM (THP-1 [22]): 53%; inhibition of growth at 30 µM (IMR-32 [23]): 51%; inhibition of growth at 10 µM (DU-145 [24]): 57%; Activity (HL-60 [25]): Dose-dependent effect; IC50 (HL-60 [25]): 16 µM
CC1C(C(C)(C)O)CCC1(C)/C=C/c1ccc(O)cc1 (centres undefined)	34	86	8	17	3.5	48	46	32	Dose-dependent effect	93	55	61	62	49.1	76	32	19	65	52	65	Activity (HL-60 [26]): Active; Activity (HL-60 [27]): Active; inhibition of growth at 50 µM (OVCAR-5): 75%; inhibition of growth at 50 µM (MCF7 [20]): 79%; IC50 (MCF7 [21]): 22 µM; inhibition of growth at 5 µM (THP-1 [22]): 54%; inhibition of growth at 30 µM (IMR-32 [23]): 57%; inhibition of growth at 10 µM (DU-145 [24]): 50%; Activity (HL-60 [25]): Dose-dependent effect; IC50 (HL-60 [25]): 18 µM
